Values after ≈ are worked out from the molar mass of the structure shown.
Legend:
Format in all cases: functional
[1] = tested on: Staphylococcus aureus; experiment: Antibacterial activity against Micrococcus pyogenes clinical isolate after 18 hrs by microdilution assay
Procedure, shortened: (§1)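 Broth microdilution in Mueller Hinton broth, inoculum 5 × 10^5–10^6 cfu/mL final, compounds dissolved in DMSO (at most 1% in the solution), 37 °C for 18 h aerobically. Blank controls received DMSO alone; magnolol served as positive control.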

[2] = tested on: Staphylococcus aureus; experiment: Antibacterial activity against Staphylococcus aureus ATCC 25923 after 18 hrs by microdilution assay; details: ATCC 25923, 18 h; procedure, shortened: as §1
[3] = tested on: Staphylococcus epidermidis; experiment: Antibacterial activity against Staphylococcus epidermidis ATCC 12228 after 18 hrs by microdilution assay; details: ATCC 12228, 18 h; procedure, shortened: as §1
[4] = tested on: Escherichia coli; experiment: Antibacterial activity against Escherichia coli ATCC 25922 after 18 hrs by microdilution assay; details: ATCC 25922, 18 h; procedure, shortened: as §1
[5] = tested on: Bacillus cereus; experiment: Antibacterial activity against Bacillus cereus clinical isolate after 18 hrs by microdilution assay; procedure, shortened: as §1
[6] = tested on: Micrococcus luteus; experiment: Antibacterial activity against Micrococcus luteus ATCC 9341 after 18 hrs by microdilution assay; details: ATCC 9341, 18 h; procedure, shortened: as §1
[7] = tested on: Pseudomonas aeruginosa; experiment: Antibacterial activity against Pseudomonas aeruginosa ATCC 14502 after 18 hrs by microdilution assay; details: ATCC 14502, 18 h; procedure, shortened: as §1
[8] = tested on: Serratia marcescens; experiment: Antibacterial activity against Serratia marcescens ATCC 25419 after 18 hrs by microdilution assay; details: ATCC 25419, 18 h; procedure, shortened: as §1
[9] = tested on: Bacillus subtilis; experiment: Antibacterial activity against Bacillus subtilis ATCC 6633 after 18 hrs by microdilution assay; details: ATCC 6633, 18 h; procedure, shortened: as §1
[10] = tested on: Alcaligenes faecalis; experiment: Antibacterial activity against Alcaligenes faecalis ATCC 8750 after 18 hrs by microdilution assay; details: ATCC 8750, 18 h; procedure, shortened: as §1
[11] = tested on: Shigella flexneri; experiment: Antibacterial activity against Shigella flexneri ATCC 12022 after 18 hrs by microdilution assay; details: ATCC 12022, 18 h; procedure, shortened: as §1

Row | MIC [1] [µg/mL] | MIC [2] [µg/mL] | MIC [3] [µg/mL] | MIC [4] [µg/mL] | MIC [5] [µg/mL] | MIC [6] [µg/mL] | MIC [7] [µg/mL] | MIC [8] [µg/mL] | MIC [9] [µg/mL] | MIC [10] [µg/mL] | MIC [11] [µg/mL] | Structure (SMILES)
1 | 50 (≈ 96.8 µM) | > 50 | 12.5 (≈ 24.2 µM) | > 50 | 3.12 (≈ 6.04 µM) | > 50 | > 50 | > 50 | 12.5 (≈ 24.2 µM) | > 50 | > 50 | C=C(C)[C@@H]1CC=C(C)[C@H](CC[C@H]2C(=C)CC[C@@H](C(C)(C)O)[C@]2(C)CCC(=O)OCC)[C@@]1(C)CCC(=O)O
2 | 12.5 (≈ 25.1 µM) | 50 (≈ 100 µM) | 12.5 (≈ 25.1 µM) | > 50 | 3.12 (≈ 6.26 µM) | > 50 | > 50 | > 50 | 12.5 (≈ 25.1 µM) | > 50 | > 50 | C=C(C)[C@@H]1CCC(=C)[C@H](CC[C@H]2C(C)=CC[C@@H](C(=C)C)[C@]2(C)CCC(=O)O)[C@@]1(C)CCC(=O)OCC
3 | 3.12 (≈ 6.44 µM) | 6.25 (≈ 12.9 µM) | 12.5 (≈ 25.8 µM) | > 50 | 3.12 (≈ 6.44 µM) | 6.25 (≈ 12.9 µM) | > 50 | > 50 | 3.12 (≈ 6.44 µM) | > 50 | > 50 | C=C(C)[C@@H]1CC=C(C)[C@H](CC[C@H]2C(=C)CC[C@H]3C(C)(C)[C@@H](O)CC[C@]23C)[C@@]1(C)CCC(=O)OCC [ETHYL LANSIOLATE]
4 | 3.12 (≈ 6.21 µM) | 6.25 (≈ 12.4 µM) | 12.5 (≈ 24.9 µM) | > 50 | 3.12 (≈ 6.21 µM) | 6.25 (≈ 12.4 µM) | > 50 | > 50 | 3.12 (≈ 6.21 µM) | > 50 | > 50 | C=C(C)[C@@H]1CC=C(C)[C@H](CC[C@H]2C(=C)CC[C@@H](C(C)(C)O)[C@]2(C)CCC(=O)OC)[C@@]1(C)CCC(=O)O [LAMESTICUMIN A]
5 | 3.12 (≈ 6.38 µM) | 6.25 (≈ 12.8 µM) | 12.5 (≈ 25.6 µM) | > 50 | 3.12 (≈ 6.38 µM) | 3.12 (≈ 6.38 µM) | > 50 | > 50 | 3.12 (≈ 6.38 µM) | > 50 | > 50 | C=C1CC[C@H]2C(C)(C)[C@@H](O)CC[C@]2(C)[C@H]1CC[C@H]1C(C)=CC[C@@H](C(C)(C)O)[C@]1(C)CCC(=O)OC [LAMESTICUMIN B]
6 | 3.12 (≈ 6.86 µM) | 6.25 (≈ 13.7 µM) | 12.5 (≈ 27.5 µM) | > 50 | 3.12 (≈ 6.86 µM) | 6.25 (≈ 13.7 µM) | > 50 | > 50 | 3.12 (≈ 6.86 µM) | > 50 | > 50 | C=C1CC[C@H]2C(C)(C)[C@@H](O)CC[C@]2(C)[C@H]1CCC1=C(C)C(=O)C[C@H]2C(C)(C)C(=O)CC[C@]12C [LAMESTICUMIN C]
7 | > 50 | > 50 | > 50 | > 50 | 3.12 (≈ 6.86 µM) | > 50 | > 50 | > 50 | 6.25 (≈ 13.7 µM) | > 50 | > 50 | C=C1CC[C@H]2C(C)(C)C(=O)CC[C@]2(C)[C@H]1CCC1=C(C)[C@H](O)C[C@H]2C(C)(C)C(=O)CC[C@]12C [LAMESTICUMIN D]
8 | 6.25 (≈ 12.9 µM) | > 50 | > 50 | > 50 | 3.12 (≈ 6.44 µM) | > 50 | > 50 | > 50 | 12.5 (≈ 25.8 µM) | > 50 | > 50 | C=C1CC[C@H]2C(C)(C)C(=O)CC[C@]2(C)[C@H]1CCC1=C(C)[C@H](O)C[C@@H](C(=C)C)[C@]1(C)CCC(=O)OC [LAMESTICUMIN E]
9 | > 50 | > 50 | > 50 | > 50 | 3.12 (≈ 6.8 µM) | > 50 | > 50 | > 50 | 12.5 (≈ 27.2 µM) | > 50 | > 50 | CC1=CC[C@H]2C(C)(C)C(=O)CC[C@]2(C)[C@H]1CC/C=C(\C)CC/C=C(\C)CC[C@@H](O)C(C)(C)O [LAMESTICUMIN F]
10 | 25 (≈ 93.9 µM) | 25 (≈ 93.9 µM) | 12.5 (≈ 46.9 µM) | > 50 | 12.5 (≈ 46.9 µM) | 12.5 (≈ 46.9 µM) | > 50 | > 50 | 12.5 (≈ 46.9 µM) | > 50 | > 50 | C=CCc1ccc(O)c(-c2cc(CC=C)ccc2O)c1 [MAGNOLOL]

Reference: ChEMBL document CHEMBL1781965, “Onoceranoid-type triterpenoids from Lansium domesticum” (2011)
